These results are taken from the EternaBench riboswitch data.

The subject of the series is MS2 coat protein. Briefly: apparent Kd, MS2 coat protein; higher = weaker binding; RNA-MaP array; FMN 200 µM where present. The method in brief:
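SNAP-549-labelled MS2 coat protein, doubled from 0.7 or 1.5 nM to 3 µM, was titrated over designs transcribed by stalled E. coli RNA polymerase on Illumina sequencing-chip clusters. Titrations were run without and then with constant ligand in 100 mM Tris-HCl pH 7.5, 80 mM KCl, 4 mM MgCl2, BSA, DTT, yeast tRNA and Tween-20. The apparent Kd is the median of filtered per-cluster fits to green signal normalised to red-channel RNA signal and control-cluster median Fmax.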

[1] abbreviates: designed as: OFF switch for flavin mononucleotide, no ligand.
The mark [2] stands for this setting: ligand present: flavin mononucleotide, designed as: OFF switch for flavin mononucleotide.
The mark [3] stands for this setting: designed as: ON switch for flavin mononucleotide, no ligand.
Setting [4] is: ligand present: flavin mononucleotide, designed as: ON switch for flavin mononucleotide.

For “GUGGUAUUCGUAGGAUAUCCGUCGCCACCGUGUGGAGAAGGACGAACAUGAGGAUCACCCAUGUAUCAUGGUGUGGGCGUUGUC”, the “apparent Kd” value under setting [1] worked out at 149 nM and the “apparent Kd” value under setting [2] came out at 148 nM. The corresponding values for “GGAUCGAAUGUCAGGAUAUGCUGGUCCUUGGAUCAGCAGAAGGGACAUGAGGAUCACCCAUGUGACGACGGUCC” are 64.7 nM and 503 nM. On to “CGUGCGUAUGUGAGGAUAUGCUGGUCCUUGGAUCGGCAGAAGGCACAUGAGGAUCACCCAUGUGGUGUCGUCCA”, for which the “apparent Kd” value under setting [1] is 85.8 nM and the “apparent Kd” value under setting [2] was determined as 64.5 nM. Regarding “CCGAAUAUGCAGGAUAUCGUAUAGGAAACUAUACGAGAAGGGUAAACAUGAGGAUCACCCAUGUUCCUUAACGG”, the “apparent Kd” value reads like this: under setting [1], 20.8 nM; under setting [2], 19.2 nM. As to “CUCAAACAUGAGGAUCACCCAUGUGUUGUCGUGGGAGGAUAUCCCAGUUCGGUGGCGUCGGGAGAAGGCCUAUGUC”, the “apparent Kd” value came to 141 nM under setting [3] and 64.7 nM under setting [4]. As for “CAGAGGAUGUAAGGAUAUCGUCAGGAUAACUGACGAGAAGGUACAUGAGGAUCACCCAUGUAACUCUAAUAAUAAUAACCUCUG”, the “apparent Kd” value came out at 11.7 nM under setting [1] and 17.3 nM under setting [2].

Turning to “AGCCACAGAGGAUAUACAUACAUCCAGUGGUAAAGAAUACUACAUGAGGAUCACCCAUGUAGAAGGCUGUGGCA”, the “apparent Kd” value runs as follows: under setting [1], 25.3 nM; under setting [2], 145 nM. As to “GAUUGAGAGCAGGAUAUCUUAGAAAUGUAUGAAAGAGAAGGGCUCACAUGAGGAUCACCCAUGUGGUCCUAGAU”, the “apparent Kd” value was 32.7 nM under setting [1] and 256 nM under setting [2]. Consider “UUUUAACAUGAGGAUCACCCAUGUGAGGAUAUCGAAAUUUAUAUUAAUAUUUUUAAUACGAGAAGGCACAUUUU”, for which the “apparent Kd” value came out at 47.2 nM under setting [1] and 73.6 nM under setting [2]. With “AUUUUAAUAUAGGAUAUCGAAUUUAUUAAUUAUCGAGAAGGAUAAACAUGAGGAUCACCCAUGUGGUAUCAUGG”, the “apparent Kd” value under setting [1] amounted to 210 nM and the “apparent Kd” value under setting [2] was 274 nM. As to “CUGUGACGGUGCGCAAGUGGACGGAGAAGGCACACAUGAGGAUCACCCAUGUGAGCCUGCUAUUGUGAGGAUAUCCGUUCGUAC”, the “apparent Kd” value is, setting by setting: under setting [1], 5.52 nM; under setting [2], 7.02 nM.

Consider “CCCUCACAUGAGGAUCACCCAUGUCAGGAUAUCUAGUCAGACAGUAUAGCACUGCUGAAGAGAAGGGACGUAAA”, for which the “apparent Kd” value runs as follows: under setting [1], 16.4 nM; under setting [2], 20 nM.

Consider “AAAAUUUAUUGAGGAUAUUCAUACACUGCAUACGGAGAAGGCAAACAAUCAUGAGGACAUGAGGAUCACCCAUGUUGUGACCAU”, for which the “apparent Kd” value is 18.9 nM under setting [3] and 15.8 nM under setting [4].

Take “GCGCGCUAAGGAUAUACAUGAGGAUCACCCAUGUUGCUCUGAUGAGCGGGUGUAAGCUGUAGAAGGUAGAGCAA”: the “apparent Kd” value under setting [1] is 61.9 nM and the “apparent Kd” value under setting [2] amounted to 123 nM.

“CAAAGGUGAGGAUAUACAUAACUAUGACGAAAGUCAUAAACACAUGAGGAUCACCCAUGUAGAAGGCACCACAA”: the “apparent Kd” value stood at 26.3 nM under setting [1] and 37.9 nM under setting [2]. Regarding “GCAACGCUUGACAUGAGGAUCACCCAUGUUAGAUUGUUAUGUCAGGAUAUAGUCUAGAAACUAGACUAGAAGGGAUAUGUUGCU”, the “apparent Kd” value turned out to be 269 nM under setting [3] and 44.2 nM under setting [4]. As for “GUAGCAUACUGAGGAUAUUCAUACCGGAAACGGACAUGAGGAUCACCCAUGUUAUAUAAAUAUUUGGAGAAGGCAGAAUGCUAC”, the “apparent Kd” value amounted to 19.4 nM under setting [3] and 13.2 nM under setting [4]. The corresponding values for “GGUCCAACAUGAGGAUAUAGCACCUUAUUGGUGCUAGAAGGCGUGUCGGUAGACAUGAGGAUCACCCAUGUAUUACAUUGGACC” are 93.2 nM and 22.4 nM. In the case of “CCCUCACAUGAGGAUCACCCAUGUCAGGAUAUCUAGUCAGACAGUGUAGCACUGCUGAAGAGAAGGGACGUAAA”, the “apparent Kd” value turned out to be 16.9 nM under setting [1] and 19.4 nM under setting [2].

Consider “AACACGAGAGGUGUUAUCUAACCACAUGAGGAUCACCCAUGUAAGGAUAUCGCGGCUAUCGGCAUCGAGAAGGUACAGGGUGCA”, for which the “apparent Kd” value by setting is: under setting [1], 44.1 nM; under setting [2], 93.6 nM. Regarding “AAUUCACAUGAGGAUCACCCAUGUCAGGAUAUGGUUUCACGUGUUUCGGUGCUUGAGGCCAGAAGGGACAGCUA”, the “apparent Kd” value is, setting by setting: under setting [1], 67 nM; under setting [2], 98.6 nM. Take “UGUUGUGAACAGAACAUGAGGAUCACCCAUGUGCACUCGUGUAAGGAUAUACAAUCGUAUGGAAAGUAGAAGGUACUAAUUAUG”: the “apparent Kd” value under setting [4] is 120 nM.

For the sequence “AAGAAGUGAGGAUAUGCUGCUCGUCACGAAAGUGAUGAGUAGCAGAAGGCACAUGAGGAUCACCCAUGUAAAGA”, the “apparent Kd” value came to 36.9 nM under setting [1] and 55.4 nM under setting [2]. As to “CAGCGAAAGCUGAAUCUGUAGAGAGAGGAUAUACGAGGCGAAAUCCAUACAUGAGGAUCACCCAUGUAGAAGGCUCUCUACAGU”, the “apparent Kd” value is, setting by setting: under setting [1], 155 nM; under setting [2], 363 nM. The corresponding values for “GCGAUAAACGAGGAUAUCGUAUCGGAAACGAUACGAGAAGGUGUAACAUGAGGAUCACCCAUGUUCCUCAACGC” are 38.4 nM and 38.4 nM.

Consider “AGGAGGUCAGGAUAUGCAUGGCGGGACUUGCGUCGUGGCGUGCAGAAGGGACAUGAGGAUCACCCAUGUGGAGU”, for which the “apparent Kd” value runs as follows: under setting [1], 113 nM; under setting [2], 139 nM. With “GUAGCUAACGGAGGAUAUUCAUACCGGAAACGGACAUGAGGAUCACCCAUGUGGCGAAAGCCAUGGGAGAAGGCCGUUAGCUAC”, the “apparent Kd” value runs as follows: under setting [3], 918 nM; under setting [4], 147 nM. “UUUAAACAUGAGGAUCACCCAUGUUUUUUUAUGGGAGGAUAUCUAAGUUAAUUAUAUUAAGGAGAAGGCCUAUUUU”: the “apparent Kd” value under setting [3] came out at 146 nM and the “apparent Kd” value under setting [4] was 26.7 nM. With “ACGUGUAAUACAGGAUAUGUAUUGGAUUAAUCAACCAGUUAUUAAGUAACGACAGAAGGGUAUACAUGAGGAUCACCCAUGUUA”, the “apparent Kd” value is, setting by setting: under setting [1], 24.2 nM; under setting [2], 20.2 nM.

For the sequence “GUCAGCUCGUGAGGAUAUACAACACUGCUUCGGCAGUUUAUUAAGAUCACAUGAGGAUCACCCAUGUAGAAGGCACGAGCUGAU”, the “apparent Kd” value under setting [1] amounted to 14.4 nM and the “apparent Kd” value under setting [2] is 264 nM.

For the sequence “GUUCGGGCAGGAUAUACAUGAGGAUCACCCAUGUGUGUCCAUACGCGUGAGUCCUCGUGUAGAAGGGUUUGGGC”, the “apparent Kd” value is, setting by setting: under setting [1], 23.2 nM; under setting [2], 17.4 nM. Turning to “AUAGCUCUCUAGAAGGUCCAACCAGUAUUCCAUCAGGUAAAUACGGUAGGGAGGAUAUGGGACAUGAGGAUCACCCAUGUGUAG”, the “apparent Kd” value stood at 42.2 nM under setting [3] and 25.2 nM under setting [4]. As for “UGUAUGGACAGAGGAUAUACAGAUAGGAUCUACUAUCAAACAUUCCUGACAUGAGGAUCACCCAUGUAGAAGGCUGUCCAUACU”, the “apparent Kd” value was found to be 21.1 nM under setting [1] and 79.2 nM under setting [2]. Turning to “CUAAUGAGUGCGAGCUGACACAUGAGGAUCACCCAUGUAACACAGGAUAUCUGUCAAGGCGUGAAAGAGAAGGGUGGUCGGAAA”, the “apparent Kd” value was found to be 142 nM under setting [3] and 263 nM under setting [4].

As to “GCGUAUUAGGUGUAGCUAGACAUUCAAGAAGGGUGAAGAACAUGAGGAUCACCCAUGUAGUUGGUACAGGAUAUUGAUUUACGC”, the “apparent Kd” value was determined as 897 nM under setting [3] and 176 nM under setting [4]. On to “AGUCGGAGCAGAGGAUAUAUACAUGAGGAUCACCCAUGUAAAUGAAUGAGCUGGAAACAGCAUGUAUAGAAGGCUGCUCCGACA”, for which the “apparent Kd” value by setting is: under setting [1], 113 nM; under setting [2], 303 nM. “UGAUAGGACAGAGGAUAUACGUAUAUUCUCCUAAACAUGAGGAUCACCCAUGUAGAAGGCUGUCCUAUCUAAGUCGGAAACGAC”: the “apparent Kd” value reads like this: under setting [1], 5.4 nM; under setting [2], 23.4 nM.

Take “GUUGCUUUCCGAGGAUAUUCUGGGCGUGGUUAUACAUGAGGAUCACCCAUGUGGCGGUUGCCUAGGGAGAAGGCGGGCUGCUUC”: the “apparent Kd” value reads like this: under setting [3], 20.3 nM; under setting [4], 17.9 nM. Regarding “AAAUUGUCAGGAUAUCCAACUAUACGAAAUAUAUAUACACAGGAGAAGGGACAUGAGGAUCACCCAUGUUUGAA”, the “apparent Kd” value is, setting by setting: under setting [1], 24.6 nM; under setting [2], 19.1 nM. With “UUGAUAAAUUAGAAGGCGAGAUAAAAUACAAUAAACAUGAGGAUCACCCAUGUGUACCCAUGUUUUGAGGAUAUAGACAUUUAU”, the “apparent Kd” value is 922 nM under setting [3] and 399 nM under setting [4].

As for “AAUUAACAUGAGGAUCACCCAUGUGAGGAUAUGGUAUUACUUGGACAGCUAUGAUCUACCAGAAGGCACAUCUA”, the “apparent Kd” value was found to be 24.4 nM under setting [1] and 44.8 nM under setting [2]. On to “UUCAUGUGAGGAUAUGUGUACUGUUUUUUGUUUAGAUGUACACAGAAGGCACAUGAGGAUCACCCAUGUAGUAC”, for which the “apparent Kd” value came to 49.5 nM under setting [1] and 20.4 nM under setting [2]. For “GGUCGUCAAAUUAACAUGAGGAUCACCCAUGUGAAAACACAUGAGGAUAUGCAUCCUAAUUGGAUGCAGAAGGCAUGGACGACC”, the “apparent Kd” value runs as follows: under setting [3], 16.5 nM; under setting [4], 6.21 nM. For the sequence “AAAACAUGAGGAUCACCCAUGUUUAGAUCGGUCGAUUGAGGUGAGGAUAUACUAAGUUAAGGCUGGUAGAAGGCACUGGGUACA”, the “apparent Kd” value is 62 nM under setting [3] and 43.6 nM under setting [4]. On to “GUCGGAAACGACAAUGAUAGGACUGAGGAUAUACAUAAGUAAGUCCUUACAUGAGGAUCACCCAUGUAGAAGGCAGUCCUAUCU”, for which the “apparent Kd” value amounted to 43.9 nM under setting [1] and 502 nM under setting [2]. “UGGUACAUGGGAGGAUAUCCUCAAGAGACAUGAGGAUCACCCAUGUAUUAUAAGCCUAAUGGCAUGGAGAAGGCCCAUGUACCU”: the “apparent Kd” value by setting is: under setting [3], 467 nM; under setting [4], 49 nM.

Consider “CUUUUGUGAGGAUAUCAGUAGUAGAACAAUAGUACUACUACUGAGAAGGCACAUGAGGAUCACCCAUGUUCCUC”, for which the “apparent Kd” value came to 62.5 nM under setting [1] and 455 nM under setting [2]. On to “GAUUGACAUGAGGAUCACCCAUGUGAGGAUAUCGGCCGGAUCUUGUUAGCUUCCAUCGCGAGAAGGCACAUAGG”, for which the “apparent Kd” value came out at 66.1 nM under setting [1] and 73.5 nM under setting [2]. “GCCGCACAUGAGGAUCACCCAUGUAAUUACAUGGGAGGAUAUCAGUGCUCGAAAGAGCACUGAGAAGGCCUGAGGC”: the “apparent Kd” value came to 81.3 nM under setting [3] and 1070 nM under setting [4].
